The record followed here is ChEMBL document CHEMBL1122734, “A novel peptide delivery system involving peptidase activated prodrugs as antimicrobial agents. Synthesis and biological activity of peptidyl derivatives of 5-fluorouracil” (J Med Chem, 1984).

The structures appear in SMILES notation. Values after ≈ are worked out from the molar mass of the structure shown.

Data set [1] is filed under the species Homo sapiens. The data set can be described thus: Stability in human serum at the time of 24 hours, stability was measured by in the form of percent Fluoro uracil. The data set is classed as ADME. The essentials: (§1)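 A 1:1 mixture of the L,L and L,D peptide diastereomers was added as powder to undiluted serum at 0.5 mg/mL and held at 37 °C. Samples were taken at time points, filtered through glass fiber, and analysed by reversed-phase (RP-18) HPLC. Values are the increase in percent free 5-FU.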

The species entered for data set [2] is Mus musculus. The data set can be described thus: Stability in mouse serum at the time of 1.5 hours, stability was measured by in the form of percent Fluoro uracil. The data set is classed as ADME. The essentials: as §1
Data set [3] relates to Candida albicans. Description: Compound is evaluated for minimum inhibitory concentrations against Candida albicans strain BC759. The data set is classed as functional. The essentials: (§2)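 Twofold broth dilution in yeast carbon base medium with lysine 200 µg/mL. Final inoculum was approximately 10^4-10^5 cfu/mL, incubated overnight at 37 °C. MIC was taken as the lowest concentration giving complete growth inhibition.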

Data set [4] is filed under the species Homo sapiens. Description: Stability in human serum at the time of 1.5 hours, stability was measured by in the form of percent Fluoro uracil. It counts as ADME. The essentials:
as §1

The species entered for data set [5] is Homo sapiens. The data set can be described thus: Stability in human serum at the time of 0.5 hours, stability was measured by in the form of percent Fluoro uracil. The data set is classed as ADME. The essentials:
as §1

Data set [6] concerns Escherichia coli. The data set can be described thus: 2 mg/disk of dialanine was codisked on the compound and evaluated for antagonistic activity against Escherichia coli M2626,at 6.0 ug/disk. It counts as functional. The essentials: (§3)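 Disk diffusion on E. coli seeded agar plates. Culture grown in trypticase soy broth for 7 h at 37 °C with shaking at 250 rpm, then 1 mL per litre of agar medium; plates made as for C. albicans but with M-9 medium. Peptide in water absorbed onto 6.35-mm paper disks. Antagonism tested by placing a second disk with noninhibitory di- or tripeptide over the test disk. Plates incubated 24 h at 37 °C; inhibition zones read.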

In data set [7] the test system is Escherichia coli. The data set can be described thus: 2 mg/disk of dialanine was codisked on the compound and evaluated for antagonistic activity against Escherichia coli M2626,at 1.5 ug/disk. The data set is classed as functional. The essentials: as §3
For data set [8], the system named is Escherichia coli. Description: 2 mg/disk of dialanine was codisked on the compound and evaluated for antagonistic activity against Escherichia coli M2626,at […]. It counts as functional.
The species named for data set [9] is Homo sapiens. Description: Stability in human serum at the time of zero(0) hours, stability was measured by in the form of percent Fluoro uracil. It counts as ADME. The essentials: as §1
For data set [10], the species on record is Mus musculus. The data set can be described thus: Stability in mouse serum at the time of 0.5 hours, stability was measured by in the form of percent Fluoro uracil. It counts as ADME. The essentials: as §1
Data set [11] is described as follows: Stability in water (H20) at the time of zero(0) hours, stability was measured by in the form of percent Fluoro uracil. It counts as physicochemical. The note with it: buffer. The essentials: (§4)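 A 1:1 mixture of the L,L and L,D peptide diastereomers was added at 0.5 mg/mL to distilled water and kept at 23 °C. Samples were taken over time, filtered through glass fiber, and analysed by RP-18 HPLC. Values are the percent free 5-FU formed.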

Data set [12] has as its system Escherichia coli. The data set can be described thus: Compound is evaluated for antagonistic activity against Escherichia coli M2626 at […]. The data set is classed as functional.
The test system of data set [13] is Escherichia coli. The data set can be described thus: Compound is evaluated for antagonistic activity against Escherichia coli M2626 at 1.5 ug/disk. The data set is classed as functional. The essentials:
as §3

The species named for data set [14] is Homo sapiens. Description: Stability in human serum at the time of 5 hours, stability was measured by in the form of percent Fluoro uracil. The data set is classed as ADME. The essentials: as §1
Data set [15] deals with Escherichia coli. Description: Compound is evaluated for antagonistic activity against Escherichia coli M2626 at 25.0 ug/disk. It counts as functional. The essentials:
as §3

Data set [16] relates to Candida albicans. The data set can be described thus: Compound is evaluated for minimum inhibitory concentrations against Candida albicans strain B311. It counts as functional. The essentials: as §2
Data set [17] deals with Escherichia coli. Description: Compound is evaluated for antagonistic activity against Escherichia coli M2626 at 6.0 ug/disk. The data set is classed as functional. The essentials:
as §3

Data set [18] relates to Escherichia coli. Description: 2 mg/disk of dialanine was codisked on the compound and evaluated for antagonistic activity against Escherichia coli M2626,at 3.0 ug/disk. The data set is classed as functional. The essentials:
as §3

The species named for data set [19] is Mus musculus. The data set can be described thus: Stability in mouse serum at the time of 24 hours, stability was measured by in the form of percent Fluoro uracil. It counts as ADME. The essentials: as §1
The subject of data set [20] is Candida albicans. The data set can be described thus: Compound is evaluated for minimum inhibitory concentrations against Candida albicans strain 3153A. The data set is classed as functional. The essentials:
as §2

The species entered for data set [21] is Mus musculus. Description: Stability in mouse serum at the time of zero(0) hours, stability was measured by in the form of percent Fluoro uracil. It counts as ADME. The essentials: as §1
Data set [22] is described as follows: Stability in water (H20) at the time of 240 hours, stability was measured by in the form of percent Fluoro uracil. It counts as physicochemical. The note with it: buffer. The essentials: as §4
For data set [23], the species on record is Mus musculus. Description: Stability in mouse serum at the time of 5 hours, stability was measured by in the form of percent Fluoro uracil. It counts as ADME. The essentials: as §1
The species entered for data set [24] is Homo sapiens. The data set can be described thus: Stability in human serum at the time of 50 hours, stability was measured by in the form of percent Fluoro uracil. It counts as ADME. The essentials: as §1
In data set [25] the test system is Escherichia coli. Description: Compound is evaluated for antagonistic activity against Escherichia coli M2626 at 3.0 ug/disk. The data set is classed as functional. The essentials: as §3
The species entered for data set [26] is Mus musculus. The data set can be described thus: Stability in mouse serum at the time of 2.5 hours, stability was measured by in the form of percent Fluoro uracil. It counts as ADME. The essentials: as §1
Data set [27] relates to Candida albicans. Description: Compound is evaluated for disk diffusion assay of the activity against Candida albicans B-311 at 1.5 ug/disk. It counts as functional. The essentials: (§5)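 Cells grown 7 h at 37 °C in trypticase soy broth with shaking at 250 rpm. 1 mL of culture was seeded into 1 L of yeast carbon base agar with lysine 200 µg/mL, and 15 mL was poured per plate. Peptides in water were loaded onto 6.35-mm paper disks. Plates were incubated 24 h at 37 °C and inhibition zones read.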

The subject of data set [28] is Candida albicans. The data set can be described thus: Compound is evaluated for disk diffusion assay of the activity against Candida albicans B-311 at […]. It counts as functional.
For data set [29], the system named is Candida albicans. Description: Compound is evaluated for disk diffusion assay of the activity against Candida albicans B-311 at 25.0 ug/disk. It counts as functional. The essentials: as §5
Data set [30] deals with Candida albicans. The data set can be described thus: Compound is evaluated for disk diffusion assay of the activity against Candida albicans B-311 at 6.0 ug/disk. It counts as functional. The essentials:
as §5

The subject of data set [31] is Candida albicans. The data set can be described thus: Compound is evaluated for disk diffusion assay of the activity against Candida albicans B-311 at 3.0 ug/disk. The data set is classed as functional. The essentials: as §5
Setting [32] is: Candida albicans, read-out: MIC.

On to `C[C@H](N)C(=O)NC(C(=O)O)n1cc(F)c(=O)[nH]c1=O` (some centres undefined), for which the Serum stability was determined as 16 in [1]; 27 in [2]; 7 in [4]; 3 in [5]; 0 in [9]; 12 in data set [10]. Also, the Serum stability in data set [11] came to 0; in [14], 15; in data set [19], 53; in [21], 0; in data set [22], 9; in [23] it was 43. Besides, the Serum stability in data set [24] is reported as 25; in [26] it was 36. Also, the values for the minimal inhibitory concentration (MIC) in [3] (setting [32]), in data set [16] (setting [32]) and in [20] (setting [32]) were 6.3 µg/mL (≈ 23 µM), 25 µg/mL (≈ 91.2 µM) and 25 µg/mL (≈ 91.2 µM), respectively. Also, the Zone size in [6] was 0 mm; in data set [7], 0 mm; in [8], 0 mm; in data set [12] it was 26 mm; in data set [13], 22 mm; in data set [15], 31 mm. Besides, the Zone size in data set [17] was 27 mm; in data set [18], 0 mm; in data set [25], 25 mm.

`C[C@H](N)C(=O)N[C@@H](C(=O)O)n1cc(F)c(=O)[nH]c1=O` (stereo in doubt; 8a(L,L)): the Activity is recorded as 16 in [27]; 26 in [28]; 30 in data set [29]; 22 in [30]; 20 in data set [31]. For the same molecule, the minimal inhibitory concentration (MIC) stood at 1.6 µg/mL (≈ 5.83 µM) in data set [3], 12.5 µg/mL (≈ 45.6 µM) in data set [16] and 12.5 µg/mL (≈ 45.6 µM) in [20].

Take `C[C@H](N)C(=O)N[C@@H](C(=O)O)n1cc(F)c(=O)[nH]c1=O` (stereo in doubt; 8b(L,D)): the Activity in [27], in data set [28], in data set [29], in data set [30] and in data set [31] was 0 in each case. The MIC in [3], in data set [16] and in [20] was more than 100 µg/mL throughout.

For the molecule `O=c1[nH]cc(F)c(=O)[nH]1` [FLUOROURACIL], the Activity in [27] amounted to 22; in [28] it was 40; in data set [29] it was 44; in [30], 30; in [31] it was 30. The minimal inhibitory concentration (MIC) in [3] (setting [32]) stood at 1 µg/mL (≈ 7.69 µM); in [16] (setting [32]), 4 µg/mL (≈ 30.8 µM); in data set [20] (setting [32]) it was 1 µg/mL (≈ 7.69 µM). In addition, the Zone size in [6] came out at 40 mm; in data set [7], 33 mm; in data set [8], 41 mm; in data set [12], 41 mm; in [13], 33 mm; in data set [15], 46 mm. The Zone size in data set [17] amounted to 40 mm; in data set [18], 38 mm; in data set [25] it was 38 mm.
